Measurements published in ChEMBL document CHEMBL3244283, “Synthesis and biological activity of potential antimetabolites” (1977).
≈ marks a conversion by molar mass, not a printed value. Calls of active or inactive are those of the source. No cut-off for these calls is given here.

Columns and labels:
[1] = Cytotoxicity against human NCI-[…] cells assessed as growth inhibition; type: functional
Method in brief: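 Run through the NCI routine preliminary in vitro cell-culture screen (9KB system) on human epidermoid carcinoma of the nasopharynx. ED50 is the concentration giving 50% growth inhibition relative to untreated controls.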

[2] = system: L1210; assay: Antitumor activity against mouse L1210 cells allografted in BDF1 mouse; type: functional, cell-based
Method in brief: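 Run through the NCI routine preliminary in vivo screen (2LE system). L1210 lymphoid leukemia was carried in BDF1 host mice.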

[3] = system: Escherichia coli; assay: Inhibition of Escherichia coli aspartate transcarbamylase assessed as interaction between aspartate and carbamyl phosphate at 66 mM relative to control
Method in brief: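 E. coli aspartate transcarbamylase (0.1 per ml) catalysed the reaction of 5 mM aspartate with 4 mM carbamyl phosphate. Test agent was present at 66 mM, and phosphate at the same concentration served as a comparison. Enzyme activity was read colorimetrically. Inhibition is expressed as a percentage relative to the uninhibited reaction.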

[4] = system: Escherichia coli; assay: Irreversible inhibition of Escherichia coli aspartate transcarbamylase in presence of aspartate
[5] = system: Escherichia coli; assay: Irreversible inhibition of Escherichia coli aspartate transcarbamylase in absence of aspartate

SMILES	ED50 [1]	Activity [2]	inhibition [3]	inhibition [4]	inhibition [5]
O=C(CCl)NP(=O)([O-])[O-].[Li+].[Li+]	2.5 µg/mL	inactive	60%	inactive	inactive
NCCCCC(N)C(=O)CCl (stereo not drawn)	2.7 µg/mL (≈ 15.1 µM)	inactive	–	–	–
NC(Cc1ccccc1)C(=O)CCl (stereo not drawn)	4 µg/mL (≈ 20.2 µM)	inactive	–	–	–
CC(C)CC(N)C(=O)CCl (stereo not drawn)	7.6 µg/mL (≈ 46.4 µM)	inactive	–	–	–
NC(Cc1ccc(O)cc1)C(=O)CCl (stereo not drawn)	2.1 µg/mL (≈ 9.83 µM)	inactive	–	–	–
